In ChEMBL document CHEMBL4354869, “pH-Dependent Grafting of Cancer Cells with Antigenic Epitopes Promotes Selective Antibody-Mediated Cytotoxicity” (J Med Chem, 2020) one finds Activity and Drug uptake data, which are given here for one compound.

Calls of active or inactive are those of the source. The calls are words filed in the database; no cut-off is given here. Peptide text beside a SMILES is read from it. * marks the point of attachment. Dnp = O=[N+]([O-])c1ccc(*)c([N+](=O)[O-])c1

Series [1] concerns MDA-MB-231. Put plainly: Induction of complement dependent cytotoxicity against human MDA-MB-231 cells assessed as cell lysis at 1 uM incubated for 5 mins at pH 6 followed by compound washout prior to anti-DNP antibody addition for 30 mins and subsequent pooled human serum addition measured after 4 hrs by LDH release assay relative to control. Type of series: functional. In outline:
(§1)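 240000 MDA-MB-231 exposed in suspension to 1 μM conjugate for 5 min, 37 °C, at pH 7.4 or 6.0, washed, 25 μg/mL unlabeled anti-DNP rabbit polyclonal 30 min 4 °C, then 12.5% pooled human complement serum in DMEM 4 h at 37 °C. Supernatant LDH (A490/A680); % lysis vs antibody-only cells without peptide.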
In general terms: Release of lactate dehydrogenase indicates damage to the cell membrane.

Series [2] relates to MDA-MB-231. Put plainly: Induction of complement dependent cytotoxicity against human MDA-MB-231 cells assessed as cell lysis at 1 uM incubated for 5 mins at pH 7.4 followed by compound washout prior to anti-DNP antibody addition for 30 mins and subsequent pooled human serum addition measured after 4 hrs by LDH release assay. The series is classed as functional, cell-based. In outline: as §1

The next series relates to Lipid bilayer. Kind of series: Binding affinity to POPC large unilamellar vesicle at 1:300 ratio measured after 30 mins at pH 5 to 7.4 by circular dichroism spectroscopic analysis. The essentials:
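Peptide (20 μM stock in 5 mM sodium phosphate pH 8.0; 7 μM final) mixed with POPC LUVs (extruded, 100 nm pores) at 1:300, pH lowered with HCl, 30 min RT. Far-UV CD 260–200 nm in 0.1 cm cuvette, ≥5 scans averaged, liposome spectrum subtracted; expressed as mean residue molar ellipticity.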
For orientation: Circular dichroism is widely used to follow secondary structure.

Series [3] has as its system MDA-MB-231. Kind of series: Cytotoxicity against human MDA-MB-231 cells assessed as increase in cell lysis at 0.5 to 1 uM incubated for 5 mins at pH 6 to 7.4 followed by compound washout prior to anti-FITC polyclonal rabbit antibody addition for 30 mins and subsequent human PBMC addition at 5:1 effector to target ratio measured after 4 hrs by LDH release assay. The series is classed as cell-based. The following applies: mda-mb-231, pH 6, 1 µM.

The subject of series [4] is MDA-MB-231. Put plainly: Cytotoxicity against human MDA-MB-231 cells assessed as increase in cell lysis at 0.5 to 1 uM incubated for 5 mins at pH 6 to 7.4 followed by compound washout prior to anti-FITC polyclonal rabbit antibody addition for 30 mins and subsequent human haNK cell addition at 5:1 effector to target ratio measured after 4 hrs by LDH release assay. Type of series: cell-based. The following applies: mda-mb-231, pH 6, 1 µM. The essentials: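 150000 target cells (MDA-MB-231; also LnCap, SK-OV-3 with haNK) treated with conjugate 5 min at 37 °C, pH 7.4 or 6.0, washed, 25 μg/mL anti-FITC rabbit polyclonal 30 min 4 °C, then 4 h at 37 °C with PBMCs at 50:1 (RPMI) or haNK at 5:1 (MEMα). LDH release; % lysis relative to antibody-only pH 7.4 cells; mean ± SEM, n = 3–12.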

For series [5], the system named is MDA-MB-231. Put plainly: Cytotoxicity against human MDA-MB-231 cells assessed as increase in cell lysis at 0.5 to 1 uM incubated for 5 mins at pH 6 to 7.4 followed by compound washout prior to human PBMC addition at 50:1 effector to target ratio measured after 4 hrs by LDH release assay. Conditions: mda-mb-231, pH 6, 4 h.
In series [6] the test system is MDA-MB-231. Put plainly: Induction of antibody dependent cytotoxicity against human MDA-MB-231 cells assessed as cell lysis at >1 uM incubated for 5 mins at pH 6 followed by compound washout prior to anti-DNP antibody addition for 30 mins and subsequent human PBMC addition at 5:1 effector to target ratio measured after 4 hrs by LDH release assay. The series is classed as functional, cell-based.

In series [7] the test system is MDA-MB-231. Put plainly: Induction of opsonization in human MDA-MB-231 cells assessed as increase in recruitment of anti-DNP antibody to cell surface at 1 uM preincubated with AlexaFluor-488-conjugated anti-DNP antibody for 30 mins followed by cell addition at pH 6 to 7.4 by flow cytometry. The series is classed as functional, cell-based. Background: In flow cytometry, cells or beads pass a laser one at a time.

In series [8] the test system is MDA-MB-231. Kind of series: Induction of opsonization in human MDA-MB-231 cells assessed as increase in recruitment of anti-DNP antibody to cell surface at 1 uM measured after 5 mins at pH 6 to 7.4 by AlexaFluor-488-conjugated anti-DNP antibody based immunofluorescence microscopic analysis. Type of series: functional. The essentials:
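MDA-MB-231 grown on poly-L-lysine coverslips (~70% confluent), exposed to 1 μM conjugate 5 min at 37 °C, pH 7.4 or 6.0, methanol-fixed, stained 1 h at 37 °C with anti-DNP-A488 at 40 μg/mL, Hoechst counterstain; imaged with 20× objective.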

The test system of series [9] is MDA-MB-231. Kind of series: Induction of antibody dependent cytotoxicity against human MDA-MB-231 cells assessed as cell lysis at 500 nM incubated for 5 mins at pH 6 to 7.4 followed by compound washout prior to anti-DNP antibody addition for 30 mins and subsequent human haNK cell addition at 5:1 effector to target ratio measured after 4 hrs by LDH release assay relative to control. The series is classed as functional. The essentials:
(§2)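 150000 MDA-MB-231 given conjugate 5 min at 37 °C, pH 7.4 or 6.0, washed at 4 °C, 25 μg/mL anti-DNP rabbit polyclonal 30 min 4 °C, then effectors 4 h at 37 °C: single-donor PBMCs at 50:1 in RPMI 1640, or haNK (F176V CD16 NK-92, IL-2-grown) at 5:1 in MEMα. Supernatant LDH; % lysis vs antibody+effector without peptide; mean ± SEM, n = 3–12.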

Series [10] relates to MDA-MB-231. Kind of series: Induction of antibody dependent cytotoxicity against human MDA-MB-231 cells assessed as induction of cell lysis at >500 nM incubated for 5 mins at pH 6 to 7.4 followed by compound washout prior to anti-DNP antibody addition for 30 mins and subsequent human haNK cell addition at 5:1 effector to target ratio measured after 4 hrs by LDH release assay. The series is classed as functional, cell-based. In outline: as §2

Series [11] deals with MDA-MB-231. Put plainly: Induction of antibody dependent cytotoxicity against human MDA-MB-231 cells assessed as cell lysis at 0.1 uM incubated for 5 mins at pH 6 followed by compound washout prior to anti-DNP antibody addition for 30 mins and subsequent human PBMC addition at 5:1 effector to target ratio measured after 4 hrs by LDH release assay relative to control. Type of series: functional.

For series [12], the system named is MDA-MB-231. Kind of series: Induction of antibody dependent cytotoxicity against human MDA-MB-231 cells assessed as increase in cell lysis incubated for 5 mins at pH 6 to 7.4 followed by compound washout prior to anti-DNP antibody addition for 30 mins and subsequent human PBMC addition at 5:1 effector to target ratio measured after 4 hrs by LDH release assay. Type of series: functional, cell-based.

The subject of series [13] is MDA-MB-231. Kind of series: Cytotoxicity against human MDA-MB-231 cells assessed as increase in cell lysis at <=10 uM measured after 4 hrs by LDH release assay. Conditions: mda-mb-231, 4 h. The series is classed as cell-based.
A short description of series [14]: Drug internalization in human MDA-MB-231 cells assessed as increase in fluorescence at 1 uM measured after 30 mins at pH 6 to 7.4 in presence of FITC-labeled anti-human IgG by flow cytometric method. The series is classed as ADME, cell-based. Conditions: mda-mb-231, pH 6, 0.5 h. In outline: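 Control for specificity: MDA-MB-231 treated with 1 μM conjugate at pH 7.4 or 6.0 (5–10 min, 37 °C), washed, then incubated ± 25 μg/mL FITC anti-human IgG in PBS/10% FBS, 30 min at 4 °C, fixed, read by flow cytometry.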

As to `CC[C@H](C)[C@H](NC(=O)[C@@H]1CCCN1C(=O)[C@H](CC(N)=O)NC(=O)[C@H](CCC(N)=O)NC(=O)[C@H](CCC(=O)O)NC(=O)[C@@H](N)CCCCNc1ccc([N+](=O)[O-])cc1[N+](=O)[O-])C(=O)N[C@@H](Cc1ccc(O)cc1)C(=O)N[C@@H](Cc1c[nH]c2ccccc12)C(=O)N[C@@H](C)C(=O)N[C@@H](CCCNC(=N)N)C(=O)N[C@@H](Cc1ccc(O)cc1)C(=O)N[C@@H](C)C(=O)N[C@@H](CC(=O)O)C(=O)N[C@@H](Cc1c[nH]c2ccccc12)C(=O)N[C@@H](CC(C)C)C(=O)N[C@@H](Cc1ccccc1)C(=O)N[C@H](C(=O)N[C@H](C(=O)N1CCC[C@H]1C(=O)N[C@@H](CC(C)C)C(=O)N[C@@H](CC(C)C)C(=O)N[C@@H](CC(C)C)C(=O)N[C@@H](CC(C)C)C(=O)N[C@@H](CCC(=O)O)C(=O)N[C@@H](CC(C)C)C(=O)N[C@@H](C)C(=O)N[C@@H](CC(C)C)C(=O)N[C@@H](CC(C)C)C(=O)N[C@H](C(=O)N[C@@H](CC(=O)O)C(=O)N[C@@H](C)C(=O)N[C@@H](CC(=O)O)C(=O)N[C@@H](CCC(=O)O)C(=O)NCC(=O)N[C@H](C(=O)NCC(N)=O)[C@@H](C)O)C(C)C)[C@@H](C)O)[C@@H](C)O` (H-K(Dnp)EQNPIYWARYADWLFTTPLLLLELALLVDADEGTG-NH2), the Activity with MDA-MB-231 [1] is 10%; in the series on MDA-MB-231 [3] it was “Non-Toxic”; in the series on MDA-MB-231 [4], “Non-Toxic”; in the series on MDA-MB-231 [5] it was “Non-Toxic”; in the series on MDA-MB-231 [9], 40%; with MDA-MB-231 [11], 20%. Further, the Activity entry in the series on MDA-MB-231 [12] was “Dose-dependent effect”; in the series with MDA-MB-231 [13], “Non-Toxic”. The result with MDA-MB-231 [2], in the series with MDA-MB-231 [6] and with MDA-MB-231 [10] was inactive. Further, the result in the series on Lipid bilayer, in the series with MDA-MB-231 [7] and in the series on MDA-MB-231 [8] was Active. Moreover, in [14], the Drug uptake result is “Not Active”.
